# M5 PAM = human M5 muscarinic receptor positive allosteric modulators, primary screen, CHO-K1 cells, Fluo-8 calcium fluorescence | activation, % at 3 µM | CHO-K1 hM5, ACh EC20 PAM; 0% = ACh EC20, 100% = ACh EC100 | AID 624038, 2012 | hit rate 0.3% among 360,000 | Muscarinic acetylcholine receptor M5 (Homo sapiens), P08912;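 active means activation above the run cutoff, the mean activation of all test compounds plus 3 SD, cut at about 18% in these data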
# Target sequence (P08912 whole entry, looked up): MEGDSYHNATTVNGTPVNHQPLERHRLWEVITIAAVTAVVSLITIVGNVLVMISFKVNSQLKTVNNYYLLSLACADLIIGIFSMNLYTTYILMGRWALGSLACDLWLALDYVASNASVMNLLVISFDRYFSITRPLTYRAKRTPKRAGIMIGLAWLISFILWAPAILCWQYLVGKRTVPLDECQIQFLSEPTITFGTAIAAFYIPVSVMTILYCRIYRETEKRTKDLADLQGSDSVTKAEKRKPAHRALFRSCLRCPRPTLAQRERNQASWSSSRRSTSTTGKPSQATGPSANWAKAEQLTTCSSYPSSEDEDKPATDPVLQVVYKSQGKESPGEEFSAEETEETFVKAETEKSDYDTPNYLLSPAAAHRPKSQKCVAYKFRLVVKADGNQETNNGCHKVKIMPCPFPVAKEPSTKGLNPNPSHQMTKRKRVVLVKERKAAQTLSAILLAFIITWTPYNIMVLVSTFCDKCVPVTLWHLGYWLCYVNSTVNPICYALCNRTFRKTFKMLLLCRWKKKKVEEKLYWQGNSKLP
#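 System: CHO-K1 cell line with stable human muscarinic M5 receptor expression | Also added: EC20 acetylcholine as agonist stimulus | Compound: One concentration, 3 µM final (nominal) | Timing: Fluo-8 loading 80 min at 37 °C plus 30 min room temperature | Measured by: Fluo-8 calcium dye fluorescence, kinetic read | Read-out basis: % activation, ACh-normalized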
# CHRM4 agonist = human M4 muscarinic receptor agonists, primary screen, CHO-K1 cells, Fluo-8 calcium fluorescence | activation, % at 3 µM | AID 624127, 2012 | hit rate 0.14% among 360,000 | Muscarinic acetylcholine receptor M4 (Homo sapiens), P08173 | CHO-K1 hM4/Gqi5; vehicle 0%, full acetylcholine response 100%;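 active means activation above the run mean over all test wells plus 3 SD, cut at about 32% in these data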;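 further: peak over basal fluorescence ratio per well then scaled between controls; 0% = DMSO wells and 100% = acetylcholine at EC100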
# CHRM4 antagonist = human M4 muscarinic receptor antagonists, primary screen, CHO cells, Fluo-8 calcium fluorescence; Muscarinic acetylcholine receptor M4 (Homo sapiens), P08173; CHO-hM4 cells, ACh EC80; inhibition, % at 3 µM; hit rate 0.73% among 360,000; AID 624125, 2012;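 active means inhibition above its plate's cutoff, the mean inhibition of sample wells plus 3 SD, cut at about 27% in these data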;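 further: 0% = acetylcholine EC80 with DMSO and 100% = DMSO without agonist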
# CHRM5 antagonist = human M5 muscarinic receptor antagonists, primary screen, CHO cells, Fluo-8 calcium fluorescence; Muscarinic acetylcholine receptor M5 (Homo sapiens), P08912; CHO-hM5 cells, ACh EC80; inhibition, % at 3 µM; hit rate 0.59% among 360,000;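 active means inhibition above a per-plate cutoff, the mean of that plate's test compounds plus 3 SD, cut at about 27% in these data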;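 further: 0% = acetylcholine EC80 with DMSO and 100% = DMSO without agonist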
# M5 ag = human M5 muscarinic receptor agonists, primary screen, CHO-K1 cells, Fluo-8 calcium fluorescence | CHO-K1 hM5 cells; 0% DMSO wells, 100% maximal acetylcholine response | activation, % at 3 µM | hit rate 0.19% among 360,000 | AID 624037, 2012;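 active means activation above the run's mean over test compounds plus 3 SD, cut at about 23% in these data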;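 further: signal is peak over basal fluorescence ratio across the kinetic read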
# CHRM4 PAM = human M4 muscarinic receptor positive allosteric modulators, primary screen, CHO-K1 cells, Fluo-8 calcium fluorescence. Muscarinic acetylcholine receptor M4 (Homo sapiens), P08173. CHO-K1 hM4/Gqi5, ACh EC20; 0% = ACh EC20, 100% = maximal ACh. activation, % at 3 µM. hit rate 0.4% among 360,000. AID 624126, 2012;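 active means activation above its plate's cutoff, the mean activation of sample wells plus 3 SD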
# Numbers without * were called inactive. Only some compounds are listed: those with a hit (about 1.8% of all), similar ones and a draw of the others.
SMILES,M5 PAM,CHRM4 agonist,CHRM4 antagonist,CHRM5 antagonist,M5 ag,CHRM4 PAM
Cc1ccnc(NS(=O)(=O)c2ccc(NC(=O)C3CC3)cc2)n1,3,1,-1,5,1,-1
Cc1onc(-c2ccccc2)c1C(=O)Nc1nnc(N(C)Cc2ccccc2)s1,2,5,-11,0,3,18*
O=C1CCCN1CCCNCC(=O)N1c2ccccc2Sc2ccccc21,-26,0,52*,35*,-12,-18
CCOc1ccc(NC(=O)C[n+]2ccc(N(C)C)cc2)cc1,5,1,9,0,-6,-1
O=C1C(=O)N(CCN2CCOCC2)C(c2ccc([N+](=O)[O-])cc2)/C1=C(/O)c1ccc2c(c1)OCO2 (configuration not stated),4,3,-2,1,-3,22*
COc1cc(NC(=O)c2c(F)c(F)c(F)c(F)c2F)c(OC)cc1Cl,-9,-3,36*,2,-8,-20
CC(=O)c1c(C)[nH]c(C(=O)CSc2nnc(C)s2)c1C,-3,3,-3,4,3,-2
COCC(C)NC(=O)c1nn(Cc2ccccc2)c(=O)c2ccccc12 (configuration not stated),-1,-1,-4,0,-3,4
Cc1nc(Cl)sc1C(=O)O,1,1,6,-4,-2,34*
Fc1ccc(F)c(CNc2ncnc3cc(Cl)ccc23)c1,-10,14,1,11,3,-10
COc1ccc(NC(=O)Nc2ccc(OCC(=O)N3CCOCC3)cc2)cc1OC,-4,1,11,8,0,-8
CC(=O)c1cccc(NC(=O)c2ccccc2OCc2ccc(F)cc2)c1,-10,4,-1,32*,-5,-8
COc1ccc(OCC(=O)Nc2c(C)ccc3nsnc23)cc1,1,2,1,-2,-3,3
O=C(Nc1ccncc1)C1CCN(S(=O)(=O)c2ccc(Cl)c(C(F)(F)F)c2)CC1,-9,14,-4,11,7,0
COCCNc1nc(NCc2cccc(OC)c2OC)c2sccc2n1,-7,6,-2,9,0,-4
CC(C)CNCC(=O)N1c2ccccc2Sc2ccccc21,-50,2,52*,74*,-14,-16
COC(=O)c1ccccc1S(=O)(=O)N1CCC(C(=O)NCC2CCCO2)CC1 (configuration not stated),8,1,3,3,2,-2
COc1cccc(NC(=O)CN(C)C(=O)c2cc(-c3ccccc3)nn2-c2ccccc2)c1,-4,4,-15,5,-2,18*
Cc1nc(N)c(Cc2ccc(Cl)cc2Cl)c(N)n1,-17,36*,20,28*,2,-18
O=C(COc1ccccc1[N+](=O)[O-])c1ccccc1,-6,1,2,13,-2,3
O=C(NCc1ccccc1)NC12CC3CC(CC(C3)C1)C2,20*,-1,-17,-11,0,-3
COC(=O)C1=NN(c2ccc(C)cc2)C2(S1)SC(C(C)=O)=C(C)N2c1ccccc1 (configuration not stated),21*,2,22,0,-1,0
CC(NC(=O)C1CCC(C(C)(C)C)CC1)C(c1ccccc1)N1CCOCC1 (configuration not stated),-2,-1,6,-1,-2,-6
Cc1c(Cl)cccc1NC(=O)CNC(=O)c1ccc(F)cc1,-8,2,21,8,0,-6
COC(=O)C1(C)CCCC2(C)C3CCC(C(C)C)C(CO)C3C(CO)CC12 (configuration not stated),-23,22,29*,24,7,-12
SMILES,M5 PAM,CHRM4 agonist,CHRM4 antagonist,CHRM5 antagonist,M5 ag,CHRM4 PAM
Cc1c(Br)c([N+](=O)[O-])nn1CC(=O)N1CCc2ccccc21,4,0,5,8,-7,6
CC1CCCN(Cc2ccc(OCc3ccccc3)cc2)C1 (configuration not stated),-4,4,37*,3,-6,-17
CCN1C(=O)/C(=C2\Sc3ccccc3N2CC)OC1=S,14,2,-8,-12,0,23*
Cc1cc(C)cc(OCC(O)CN2C(=O)NC(C)(C)C2=O)c1 (configuration not stated),-3,2,-9,-6,3,5
CCN1CCN(Cc2ccc(NC(=O)c3ccc(C)c(NC(=O)c4ccnnc4)c3)cc2C(F)(F)F)CC1,0,2,0,0,1,17
Cc1ccc(NN2C(=O)C=C(c3ccc(Cl)cc3)C2=O)cc1,-3,9,70*,23,10,-14
NC(=O)C[N+]1(CC#CC(O)(c2ccccc2)c2ccccc2)CCCC1,-20,0,33*,34*,-10,-18
Cc1ccccc1C(=O)O/N=C(\c1ccccc1)c1ccccn1,6,3,-4,-6,-2,22*
O=C(NC(Cc1ccccc1)C(=O)O)/C(=C/c1ccc(Br)cc1)NC(=O)c1ccc(Br)o1 (configuration not stated),-5,0,-1,9,-4,19*
C1=CC2CC1CC2CN1CCN(c2ccccc2)CC1 (configuration not stated),-5,2,21,6,-12,-16
CCOc1ccc(CNC(=O)c2cccc(NC(=O)C3=C(C)OCCS3)c2)cc1,-13,12,0,30*,4,-8
CCN(C(=O)COC(=O)c1c(-c2ccccc2)noc1C)C1CCS(=O)(=O)C1 (configuration not stated),5,0,-1,-4,-1,3
CC(C(=O)NCCSCc1cccc(Cl)c1)N(c1ccccc1)S(C)(=O)=O (configuration not stated),-5,8,-13,4,-2,-2
CS(=O)(=O)c1ncc(CO)n1Cc1ccccc1,5,0,-3,-6,2,2
Cc1ccccc1OCC(=O)NCC(=O)N/N=C/c1ccc(Br)o1,20*,9,-24,-15,-1,19
Cc1ccc(-n2c(Cl)c(Cl)nc(Cl)c2=O)cc1,2,-3,37*,2,-4,-6
NC(=O)c1ccsc1NC(=O)c1cccs1,-9,1,-15,6,-1,4
CCOC(=O)C1(CCOc2ccccc2)CCN(Cc2ccc(O)c(OCC)c2)CC1,-18,12,-13,31*,-5,-12
COC(=O)CCCN1C(=O)NC(c2ccc(-c3ccccc3)cc2)C(C(=O)OCc2ccccc2)=C1C (configuration not stated),2,0,4,-1,1,1
Cc1ccc(NC(=O)c2cncc(Br)c2)c([N+](=O)[O-])c1,-2,1,-9,-1,0,23*

# High-throughput results: PubChem, The Scripps Research Institute Molecular Screening Center
